Here are results for 16 compounds from ChEMBL document CHEMBL3085624, “Design, synthesis, and biological evaluation of novel investigational nonapeptide KISS1R agonists with testosterone-suppressive activity” (J Med Chem, 2013).

Activity calls are given as the source filed them. The calls are words filed in the database; no cut-off is given here. Non-standard residues stand in square brackets, D forms with d. Residues, ends and D or L forms follow the SMILES beside them. 2Nal = N[C@@H](Cc1ccc2ccccc2c1)C(=O)O; Arg(Me) = CNC(=N)NCCC[C@H](N)C(=O)O; d3Pal = N[C@H](Cc1cccnc1)C(=O)O; Cha = N[C@@H](CC1CCCCC1)C(=O)O; azaGly = NNC(=O)O

The target in data set [1] is T1, KiSS-1 receptor (Homo sapiens, UniProt Q969F8). Description: Binding affinity to human KISS1R expressed in CHO cell membranes.
T1 sequence (Q969F8 whole entry): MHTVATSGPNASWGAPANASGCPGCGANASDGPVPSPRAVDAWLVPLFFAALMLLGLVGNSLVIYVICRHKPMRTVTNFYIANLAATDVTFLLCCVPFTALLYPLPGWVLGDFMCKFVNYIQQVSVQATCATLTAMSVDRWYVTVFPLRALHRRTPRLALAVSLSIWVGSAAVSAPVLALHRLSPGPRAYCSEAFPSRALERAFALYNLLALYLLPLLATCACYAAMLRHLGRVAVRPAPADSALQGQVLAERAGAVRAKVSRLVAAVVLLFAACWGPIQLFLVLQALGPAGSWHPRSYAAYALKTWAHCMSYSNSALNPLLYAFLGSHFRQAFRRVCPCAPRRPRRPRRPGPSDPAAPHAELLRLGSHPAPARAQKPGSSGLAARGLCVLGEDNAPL
For data set [2], the target named is KiSS-1 receptor (Rattus norvegicus, UniProt Q924U1). Description: Binding affinity to rat KISS1R.
KiSS-1 receptor (Rattus norvegicus, UniProt Q924U1), sequence (Q924U1 whole entry): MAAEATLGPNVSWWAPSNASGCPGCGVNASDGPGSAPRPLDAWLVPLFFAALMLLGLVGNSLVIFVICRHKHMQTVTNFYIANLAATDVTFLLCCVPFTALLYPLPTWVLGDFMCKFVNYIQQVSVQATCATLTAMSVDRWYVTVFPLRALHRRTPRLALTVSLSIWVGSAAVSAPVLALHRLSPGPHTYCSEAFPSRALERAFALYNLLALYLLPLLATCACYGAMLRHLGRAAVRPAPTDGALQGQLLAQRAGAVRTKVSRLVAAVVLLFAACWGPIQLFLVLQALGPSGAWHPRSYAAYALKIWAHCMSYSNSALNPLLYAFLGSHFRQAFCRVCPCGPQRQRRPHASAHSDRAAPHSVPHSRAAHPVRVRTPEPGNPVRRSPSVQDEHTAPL
In data set [3] the target is T1, KiSS-1 receptor. The experiment in a line: Agonist activity at recombinant human KISS1R expressed in CHO cells assessed as intracellular calcium mobilization incubated for 30 mins at 37 degC and 30 mins at room temperature by Fluo-4 NW staining-based FLIPR assay relative to Metastin (45 to 54). The format is functional, cell-based. A digest of the protocol: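 CHO cells stably expressing human KISS1R seeded at 15,000 cells/well, cultured 24 h, then loaded with Fluo-4 Direct in HBSS with 4 mM probenecid and 0.1% BSA (30 min 37 °C, 30 min room temperature). Compounds from 10 µM DMSO stocks diluted in sample buffer and added. Fluorescence read for 2 min at 2 s intervals. Peak counts give agonist activity. EC50 expressed as ratio to metastin(45-54).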

Data set [4] in a line: Metabolic stability in mouse serum assessed as compound remaining at 0.1 mM after 1 hr by HPLC analysis. The format is ADME. Particulars: read-out: Stability. A digest of the protocol:
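Pooled mouse serum (45 µL) spiked with 5 µL of 1 mM aqueous peptide, giving 0.1 mM initial, and incubated at 37 °C. Aliquots taken at time 0 and after 1 h, quenched by boiling 3 min. Peptide quantified by HPLC peak area. Percent remaining relative to time 0; three independent experiments.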

Data set [5] has as its system Rattus norvegicus. Description: Suppression of testosterone in plasma of rat at 1 nmol/h, sc measured after 13 days by radioimmunoassay. The format is functional, organism-based. A digest of the protocol: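 Male rats given peptide continuously at 1 nmol/h. Plasma testosterone measured after 6 and 13 days; detection limit 0.04 ng/mL.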
Data set [6] concerns Rattus norvegicus. Description: Suppression of testosterone in plasma of Sprague-Dawley rat at 2 nmol/h, sc measured after 6 days by radioimmunoassay. The format is functional. A digest of the protocol:
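9-week-old male CD(SD)IGS or Copenhagen rats (5/group) given peptide in distilled water by subcutaneous dorsal ALZET osmotic pump (2 mM, 0.001 mL/h) for 6 days; water-pump controls. Plasma (aprotinin/EDTA) testosterone measured by RIA on 0.05 mL. Values below detection limit (0.04 ng/mL) set to 0.04; results expressed as percent of control.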

For orientation: Ki means a measure of affinity in units of concentration, obtained from inhibition or displacement.

For `CNC(N)=NCCC[C@H](NC(=O)[C@H](CC(C)C)NC(=O)NNC(=O)[C@H](Cc1ccccc1)NC(=O)[C@H](CO)NC(=O)[C@H](CC(N)=O)NC(=O)[C@H](Cc1c[nH]c2ccccc12)NC(=O)[C@@H](CO)NC(=O)[C@H](N)Cc1ccc(O)cc1)C(=O)N[C@@H](Cc1ccccc1)C(N)=O`, the values for the inhibition constant Ki in data set [1] and in data set [2] were 86 pM and 93 pM, respectively.

Turning to `CNC(=N)NCCC[C@H](NC(=O)[C@H](CC(C)C)NC(=O)NNC(=O)[C@H](Cc1ccccc1)NC(=O)[C@H](CO)NC(=O)[C@H](CC(N)=O)NC(=O)[C@H](Cc1c[nH]c2ccccc12)NC(=O)[C@@H](Cc1cnc[nH]1)NC(=O)[C@H](N)Cc1ccc(O)cc1)C(=O)N[C@@H](Cc1ccccc1)C(N)=O`, the fold change (FC) in data set [3] is 6.2. Besides, the Ki in data set [1] was 33 pM; in data set [2], 43 pM.

Take `CNC(N)=NCCC[C@H](NC(=O)[C@H](CC(C)C)NC(=O)NNC(=O)[C@H](Cc1ccccc1)NC(=O)[C@H](CO)NC(=O)[C@H](CC(N)=O)NC(=O)[C@@H](NC(=O)[C@@H](CC(N)=O)NC(=O)[C@H](N)Cc1ccc(O)cc1)[C@@H](C)O)C(=O)N[C@@H](Cc1ccccc1)C(N)=O`: the remaining at 1 h, 100 µM in data set [4] came out at 65.8%. The Ki in data set [1] turned out to be 290 pM; in data set [2], 250 pM.

Take `CCNC(=O)[C@@H]1CCCN1C(=O)[C@H](CCCNC(=N)N)NC(=O)[C@H](CC(C)C)NC(=O)[C@@H](CC(C)C)NC(=O)[C@H](Cc1ccc(O)cc1)NC(=O)[C@H](CO)NC(=O)[C@H](Cc1c[nH]c2ccccc12)NC(=O)[C@H](Cc1c[nH]cn1)NC(=O)[C@@H]1CCC(=O)N1`: in data set [5], the result was Active.

For the compound `CNC(=N)NCCC[C@H](NC(=O)[C@H](CC(C)C)NC(=O)CNC(=O)[C@H](Cc1ccccc1)NC(=O)[C@H](CO)NC(=O)[C@H](CC(N)=O)NC(=O)[C@H](Cc1c[nH]c2ccccc12)NC(=O)[C@H](CC(N)=O)NC(=O)[C@H](N)Cc1ccc(O)cc1)C(=O)N[C@@H](Cc1ccccc1)C(N)=O`, the fold change (FC) in data set [3] came out at 0.93. For the same compound, the result in data set [6] was Active.

For `CNC(=N)NCCC[C@H](NC(=O)[C@H](CC(C)C)NC(=O)NNC(=O)[C@H](Cc1ccccc1)NC(=O)[C@H](CO)NC(=O)[C@H](CC(N)=O)NC(=O)[C@H](Cc1c[nH]c2ccccc12)NC(=O)[C@H](CC(N)=O)NC(=O)[C@H](N)Cc1cccnc1)C(=O)N[C@@H](Cc1ccccc1)C(N)=O` (H-[d3Pal]NWNSF[azaGly]L[Arg(Me)]F-NH2), in data set [3], the fold change (FC) was found to be 2.3. Also, the Ki is 120 pM in data set [1] and 140 pM in data set [2].

On to `CNC(=N)NCCC[C@H](NC(=O)[C@H](CC(C)C)NC(=O)NNC(=O)[C@H](Cc1ccccc1)NC(=O)[C@H](CO)NC(=O)[C@H](CC(N)=O)NC(=O)[C@H](CC1CCCCC1)NC(=O)[C@@H](CC(N)=O)NC(=O)[C@H](N)Cc1cccnc1)C(=O)N[C@@H](Cc1ccccc1)C(N)=O` (H-[d3Pal][dN][Cha]NSF[azaGly]L[Arg(Me)]F-NH2), for which the fold change (FC) in data set [3] is 10. Moreover, the values for the Ki in data set [1] and in data set [2] were 200 pM and 180 pM, respectively.

Regarding `CNC(=N)NCCC[C@H](NC(=O)[C@H](CC(C)C)NC(=O)NNC(=O)[C@H](Cc1ccccc1)NC(=O)[C@H](CO)NC(=O)[C@H](CC(N)=O)NC(=O)[C@H](Cc1c[nH]c2ccccc12)NC(=O)[C@H](CC(N)=O)NC(=O)[C@@H](C)N)C(=O)N[C@@H](Cc1ccccc1)C(N)=O` (H-[dA]NWNSF[azaGly]L[Arg(Me)]F-NH2), in data set [3], the fold change (FC) was determined as 4.9. Besides, the figures for the Ki in data set [1] and in data set [2] were 510 pM and 520 pM, respectively.

With `CC[C@H](C)[C@H](NC(=O)[C@H](N)Cc1ccc(O)cc1)C(=O)N[C@@H](CC(N)=O)C(=O)N[C@@H](CO)C(=O)N[C@@H](Cc1ccccc1)C(=O)NNC(=O)N[C@@H](CC(C)C)C(=O)N[C@@H](CCCNC(=N)NC)C(=O)N[C@@H](Cc1ccccc1)C(N)=O` (H-[dY]INSF[azaGly]L[Arg(Me)]F-NH2), the fold change (FC) in data set [3] was determined as 14. For the same compound, the Ki in data set [1] came out at 120 pM; in data set [2] it was 130 pM.

Consider `CNC(N)=NCCC[C@H](NC(=O)[C@H](CC(C)C)NC(=O)NNC(=O)[C@H](Cc1ccccc1)NC(=O)[C@H](CO)NC(=O)[C@H](CC(N)=O)NC(=O)[C@H](CO)NC(=O)[C@H](N)Cc1ccc(O)cc1)C(=O)N[C@@H](Cc1ccccc1)C(N)=O` (H-[dY]SNSF[azaGly]L[Arg(Me)]F-NH2), for which the Ki in data set [1] was 210 pM; in data set [2], 300 pM.

For the compound `CNC(=N)NCCC[C@H](NC(=O)[C@H](CC(C)C)NC(=O)NNC(=O)[C@H](Cc1ccccc1)NC(=O)[C@H](CO)NC(=O)[C@H](CC(N)=O)NC(=O)[C@@H](NC(=O)[C@H](N)Cc1ccc(O)cc1)[C@@H](C)O)C(=O)N[C@@H](Cc1ccccc1)C(N)=O` (H-[dY]TNSF[azaGly]L[Arg(Me)]F-NH2), the fold change (FC) in data set [3] came to 8.9. Also, the results for the Ki in data set [1] and in data set [2] were 200 pM and 240 pM, respectively.

For `CNC(=N)NCCC[C@H](NC(=O)[C@H](CC(C)C)NC(=O)NNC(=O)[C@H](Cc1ccccc1)NC(=O)[C@H](CO)NC(=O)[C@H](CC(N)=O)NC(=O)[C@H](Cc1c[nH]c2ccccc12)NC(=O)[C@H](N)Cc1ccc(O)cc1)C(=O)N[C@@H](Cc1ccccc1)C(N)=O` (H-[dY]WNSF[azaGly]L[Arg(Me)]F-NH2), the remaining at 1 h, 100 µM in data set [4] stood at 43.4%. The fold change (FC) in data set [3] came to 2.4. Further, the Ki in data set [1] turned out to be 44 pM; in data set [2], 59 pM.

For the compound `CNC(N)=NCCC[C@H](NC(=O)[C@H](CC(C)C)NC(=O)NNC(=O)[C@H](Cc1ccccc1)NC(=O)[C@H](CO)NC(=O)[C@H](CC(N)=O)NC(=O)[C@H](Cc1ccc2ccccc2c1)NC(=O)[C@H](N)Cc1ccc(O)cc1)C(=O)N[C@@H](Cc1ccccc1)C(N)=O` (H-[dY][2Nal]NSF[azaGly]L[Arg(Me)]F-NH2), the Ki was 32 pM in data set [1] and 51 pM in data set [2].

As for `CNC(N)=NCCC[C@H](NC(=O)[C@H](CC(C)C)NC(=O)NNC(=O)[C@H](Cc1ccccc1)NC(=O)[C@H](CO)NC(=O)[C@H](CC(N)=O)NC(=O)[C@H](Cc1ccccc1)NC(=O)[C@@H](CC(N)=O)NC(=O)[C@H](N)Cc1ccc(O)cc1)C(=O)N[C@@H](Cc1ccccc1)C(N)=O` (H-[dY][dN]FNSF[azaGly]L[Arg(Me)]F-NH2), in data set [4], the remaining at 1 h, 100 µM came out at 24.7%. The Ki in data set [1] and in data set [2] was 120 pM in each case.

Take `CNC(=N)NCCC[C@H](NC(=O)[C@H](CC(C)C)NC(=O)NNC(=O)[C@H](Cc1ccccc1)NC(=O)[C@H](CO)NC(=O)[C@H](CC(N)=O)NC(=O)[C@H](CC1CCCCC1)NC(=O)[C@@H](CC(N)=O)NC(=O)[C@H](N)Cc1ccc(O)cc1)C(=O)N[C@@H](Cc1ccccc1)C(N)=O` (H-[dY][dN][Cha]NSF[azaGly]L[Arg(Me)]F-NH2): in data set [3], the fold change (FC) was 17. Also, the Ki amounted to 55 pM in data set [1] and 76 pM in data set [2].

With `CNC(=N)NCCC[C@H](NC(=O)[C@H](CC(C)C)NC(=O)NNC(=O)[C@H](Cc1ccccc1)NC(=O)[C@H](CO)NC(=O)[C@H](CC(N)=O)NC(=O)[C@@H](Cc1c[nH]c2ccccc12)NC(=O)[C@H](N)Cc1ccc(O)cc1)C(=O)N[C@@H](Cc1ccccc1)C(N)=O` (H-[dY][dW]NSF[azaGly]L[Arg(Me)]F-NH2), in data set [3], the fold change (FC) turned out to be 4.5. Moreover, the Ki was 65 pM in data set [1] and 110 pM in data set [2].
